# Compound activity: PubChem BioAssay, several laboratories
# Rad51 HR inh: human RAD51 strand exchange inhibitors, primary screen, biochemical, fluorescence. DNA repair protein RAD51 homolog 1 (Homo sapiens), Q06609. hRad51 DNA strand exchange, fluorescence dequenching. inhibition, % at 10 µM. actives 0.085% (n = 200,000);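 active = inhibition above 40% at the single screening dose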;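 note: 0% = DMSO control wells and 100% = blanks with heterologous ssDNA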
#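 material = hRad51 filaments on single-stranded DNA | timing = filaments 15 min 37 °C, then compound 30 min | signal = FRET fluorescence dequenching, excitation 485 nm, emission 520 nm | benchmarks = control wells and blank wells on each plate | evaluation = percent inhibition relative to plate controls and blanks | compound = 10 µM final, single point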
# Arbovirus inh: antivirals against arbovirus infection, primary screen, cell-based, full library, 10K replicate subset | AID 1251, 2008 | inhibition, % at 10 µM | actives 0.37% (n = 200,000) | arbovirus infection cell-based antiviral screen; in the data active = inhibition above about 30%
# PKD1 kinase inh: inhibitors of human PKD1 kinase, biochemical, fluorescence polarization; Serine/threonine-protein kinase D1 (Homo sapiens), Q15139; PKD1 kinase fluorescence polarization assay; inhibition, % (concentration not given with the values); AID 797, 2007; actives 0.056% (n = 200,000)
# L major viab: Leishmania major promastigote growth inhibition, primary screen. Leishmania major promastigotes, resazurin fluorescence viability. actives 9% (n = 200,000). inhibition, % at 10 µM;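 note: promastigotes grown with compound for 44 hours at 28 °C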
# CHOP inhibitor: inhibitors of CHOP promoter induction, primary screen, cell-based, unfolded protein response, luciferase reporter. inhibition, % at 10 µM. AID 2732, 2010. CHO-K1 CHOP-promoter luciferase, tunicamycin-induced, 15-18 h. actives 3.8% (n = 220,000);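 active = compounds that reduced the stress-induced luciferase reporter signal by more than about 70% of percent inhibition, limit read from the data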;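 note: 0% = tunicamycin plus vehicle and 100% = wells without tunicamycin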
# Wee1 stabilizer: Wee1 degradation inhibitors, primary screen, cell-based, HeLa, Wee1K328M-luciferase, luminescence; Wee1-like protein kinase (Homo sapiens), P30291; HeLa Luc-Wee1K328M stability; 100% = proteasome inhibitor MG132 effect; reporter increase, % at 5 µM; actives 1.2% (n = 220,000);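 active = activation above the mean of all tested compounds plus 3 SD, set per screening run, cut at about 8.8% in these data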;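 note: cells exposed to compound for 20 h before luminescence read; 0% = DMSO alone and 100% = MG132 at 30 µM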
# Target sequence (P30291 whole entry K328M): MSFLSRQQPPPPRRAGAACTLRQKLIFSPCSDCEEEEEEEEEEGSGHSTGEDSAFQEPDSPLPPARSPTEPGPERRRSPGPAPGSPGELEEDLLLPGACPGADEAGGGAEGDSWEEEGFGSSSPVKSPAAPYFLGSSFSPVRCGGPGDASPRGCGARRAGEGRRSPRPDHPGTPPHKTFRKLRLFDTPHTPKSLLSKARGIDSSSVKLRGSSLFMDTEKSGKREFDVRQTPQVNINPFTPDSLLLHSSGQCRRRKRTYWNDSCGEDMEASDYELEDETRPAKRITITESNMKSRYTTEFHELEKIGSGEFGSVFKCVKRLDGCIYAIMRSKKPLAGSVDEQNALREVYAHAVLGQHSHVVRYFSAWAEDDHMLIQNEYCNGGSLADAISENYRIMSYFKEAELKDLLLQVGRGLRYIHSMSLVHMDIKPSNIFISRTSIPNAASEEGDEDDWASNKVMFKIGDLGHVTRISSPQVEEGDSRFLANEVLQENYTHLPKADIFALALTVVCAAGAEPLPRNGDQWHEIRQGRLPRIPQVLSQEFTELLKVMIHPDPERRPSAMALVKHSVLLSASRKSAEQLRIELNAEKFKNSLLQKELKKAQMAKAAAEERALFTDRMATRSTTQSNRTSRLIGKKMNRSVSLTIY
# CHOP confirm: retest of CHOP induction inhibitors, confirmation, cell-based | shares compounds with CHOP inhibitor | actives 45% (n = 2,100) | CHO-CHOP promoter luciferase reporter, tunicamycin-induced, luminescence | inhibition, % at 10 µM;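 active = mean of three repeat readings of reporter signal inhibition above a set limit, cut at about 70% in these data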;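 note: 0% = tunicamycin plus vehicle and 100% = wells lacking tunicamycin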
# Starred values were filed as active, the others as inactive; · = not tested or not shown. Sampled rows, rich in hits. Any-hit rate of the full collection: about 12%. Cut-off read from the data, not from the text of the source, unless noted: active = inhibition above about 50%; inactive = the rest.
SMILES,Rad51 HR inh,Arbovirus inh,PKD1 kinase inh,L major viab,CHOP inhibitor,Wee1 stabilizer,CHOP confirm
CSCCC1NC2(C(=O)Nc3c(C)cc(Cl)cc32)[C@@H]2C(=O)N(C3CCCC3)C(=O)[C@H]12 (stereo partly specified),1,8,-5,41,104*,-2,34
CC(C)(C)c1cc(CN2CCCC(O)C2)c(O)c(C(C)(C)C)c1 (stereo unspecified),-4,-39,-8,29,107*,0,109*
O=c1cc(C(Cl)(Cl)Cl)oc2c1ccc1ccccc12,-3,-36,-6,98*,100*,0,-10
Cc1ccc(C)c(S(=O)(=O)ON2C(=O)c3ccccc3C2=O)c1,1,-3,1,-5,106*,2,106*
COc1cc(/C=C/C(=O)O)cc(S(=O)(=O)Nc2ccc3c(c2)OCO3)c1OC,8,1,-7,-3,11,-1,·
CC(C)(C)NC(=O)CN(Cc1ccc(F)cc1)C(=O)Cn1nnc(-c2ccc(F)cc2)n1,-9,1,3,4,19,2,·
Cc1ccc(N=Cc2cc3c(cc2O)OC(N)=C(C#N)C3c2ccccc2)cc1 (stereo unspecified),-332,-2,-12,2,99*,0,82*
Cc1cc(Nc2cccc([N+](=O)[O-])c2)c2ccccc2n1,-6,-5,3,45,23,-3,·
O=C(NC1CC1)C1=C[C@@H](c2c[nH]c3ccccc23)C[C@@H](OCc2ccc(CO)cc2)O1,6,·,·,·,0,·,·
O=C(Cc1ccccc1F)NCC1(N2CCOCC2)CCCCC1,·,·,·,·,-3,1,·
O=C(Cn1c(C(F)(F)F)nc2ccccc21)N=Nc1c(O)[nH]c2ccc(Br)cc12,5,-35,-13,-6,106*,4,116*
Cc1ccccc1CNc1ccc(C(CC(N)=O)NC(=O)c2ccc(Br)cc2)cc1[N+](=O)[O-] (stereo unspecified),-3,·,·,·,103*,·,24
COC(=O)/C=C1\SC(N2CCOCC2)=C(c2ccc(OC)cc2)C1=O,·,-2,-3,32,20,6,·
O=c1c2ccccc2nc2n1CCN2Cc1ccc(Cl)cc1,-8,9,-11,-8,99*,-1,95*
O=C(Nc1ccccc1N1CCN(C(=O)c2ccccc2)CC1)c1cc(Br)ccc1Cl,5,-10,-2,26,-3,-2,·
O=C(Nc1cccc(Cl)c1)Nc1ccnc(-c2cccnc2)n1,-7,34*,2,46,105*,3,105*
Cc1ccc(C2CN(C)C3(C(=O)Nc4ccccc43)C23COc2ccccc2C3=O)cc1 (stereo unspecified),·,-14,4,29,107*,2,88*
CCCC(=O)Nc1ccc(C=C(C(C)=O)C(C)=O)cc1,5,·,·,·,-29,3,·
COC(=O)CNC(=O)/C=C/c1ccc(OC)cc1,2,1,2,-8,-9,1,·
O=C(O)CC/C(=N\NC(=O)c1ccccc1Br)c1ccccc1,0,6,8,-9,28,-2,·
CCOC(=O)c1sc(NC(=O)Nc2ccc(Cl)cc2)cc1C,0,-16,-5,89*,108*,-1,30
Cc1ccc(S(=O)(=O)/N=C(\Sc2ccccc2)c2ccccc2)cc1,-4,-4,-7,-1,107*,1,46
Clc1ccccc1Cc1noc(CN2CCCCC2CCc2ccccn2)n1 (stereo unspecified),12,11,0,2,-16,2,·
O=S(=O)(c1cccc(Cl)c1Cl)N1CCCCC1,2,-10,-6,1,6,2,·
CCN(C(=O)c1cc2c(=O)[nH]c3ccc(C)cc3c2s1)c1cccc(C)c1,9,·,·,·,98*,0,18
SMILES,Rad51 HR inh,Arbovirus inh,PKD1 kinase inh,L major viab,CHOP inhibitor,Wee1 stabilizer,CHOP confirm
Cc1ccc(C(=O)COC(=O)c2cc(=O)[nH]c3ccccc23)cc1C,1,2,-4,-3,102*,3,15
Cc1nn(-c2ccc(C(F)(F)F)cn2)c(C)c1Oc1ccccc1O,-7,-7,-2,46,100*,2,102*
COC(=O)c1oc2ccc(Br)cc2c1NC(=O)c1ccccc1,-16,-2,-4,-10,33,1,·
COc1cc(NS(=O)(=O)c2ccc(NC(=S)NC(=O)c3sc4ccccc4c3Cl)cc2)ncn1,4,0,9,-9,100*,-4,41
CC(C)CNC(=O)COC(=O)c1c2c(nc3ccccc13)/C(=C/c1cccs1)CC2,-21,-13,-2,17,34,3,·
COc1ccccc1Nc1nnc(SCC(=O)NC(=O)Nc2ccc3c(c2)OCCO3)s1,5,-22,3,56*,104*,-1,18
O=C(Cn1ncc(Cl)c(Cl)c1=O)N1CCN(S(=O)(=O)c2ccc3ccccc3c2)CC1,-3,-34,7,99*,99*,-2,-25
CCCc1cc(=O)[nH]c(Nc2ccc(N3CCCCC3)cc2)n1,1,9,6,2,107*,-1,94*
Cc1cc(-c2nnc(CCC(=O)NC(C)c3ccc(F)cc3)o2)no1 (stereo unspecified),0,2,1,-6,-15,-1,·
CCOC(=O)c1nc(S(C)(=O)=O)ncc1Cl,4,12,-3,-2,·,-1,92*
C=CCn1c(=O)c2c3c(sc2n2c(Nc4ccc(OC)cc4)nnc12)CCCC3,0,3,-8,38,12,2,·
Cc1cc(C(=O)Nc2nc3c(C)cccc3s2)c(C)o1,4,2,-1,14,44,-1,·
O=[N+]([O-])c1ccc(Oc2ccc(S(=O)(=O)N3CCCCC3)cc2)cc1,·,2,8,44,25,-1,·
O=S(=O)(NC1CCCCC1Nc1ccccc1)c1ccccc1 (stereo unspecified),·,11,2,-1,8,1,·
NC(=O)NC(=O)c1nccnc1C(=O)O,12,·,·,·,18,-1,·
Oc1ccc(Cl)cc1-c1cc(-c2cccc(Br)c2)n[nH]1,-9,-36,-4,99*,101*,1,-48
C=CCNC(=O)c1sccc1Oc1ccc(F)cc1[N+](=O)[O-],1,5,2,1,6,-1,·
CCOCCCn1c(=N)c(C(N)=S)cc2c(=O)n3cccc(C)c3nc21,-7,-17,3,43,-40,-1,·
O=[N+]([O-])c1ccc(COc2ccc(-c3[nH]ncc3-c3ccccc3)c(O)c2)cc1,-6,-17,0,5,99*,-1,102*
